Measurements as given in the EternaBench riboswitch data.

System: MS2 coat protein
Assay: apparent Kd, MS2 coat protein; higher = weaker binding; RNA-MaP array; theophylline 2 mM where present
Outline: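 Designs were transcribed by stalled E. coli RNA polymerase on Illumina sequencing-chip clusters. They were titrated with SNAP-549-labelled MS2 coat protein from 0.7 or 1.5 nM, doubling to 3 µM, in 100 mM Tris-HCl pH 7.5, 80 mM KCl, 4 mM MgCl2, BSA, DTT, yeast tRNA and Tween-20, without and then with constant ligand. The apparent Kd is the median of filtered per-cluster fits after normalisation of green signal to red-channel RNA signal and control-cluster median Fmax.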

[1] = designed as: OFF switch for theophylline, no ligand
[2] = ligand present: theophylline, designed as: OFF switch for theophylline
[3] = designed as: ON switch for theophylline, no ligand
[4] = ligand present: theophylline, designed as: ON switch for theophylline

Sequence	apparent Kd [1] [nM]	apparent Kd [2] [nM]	apparent Kd [3] [nM]	apparent Kd [4] [nM]
CCUCGACAUGAGGAUCACCCAUGUAGAGAUACCAGCCUGUGAGAUGGCCCUUGGCAGCUCAUAUAGGGUACAGGAGUCGUUUUGA	23.2	85.1		
ACACAUGAGGAUCACCCAUGUGCAAUAGAUACCAGUGACGCGGUGCACCCUUGGCAGCUGUUGCUGAGUGAUGGUUCCCUCGGAA	36.6	58.5		
UAUACAUGAGGAUCACCCAUGUGCCAUGAUACCAGACAUGAAAAUGUCCCUUGGCAGCAUGGGAAAUGUAUAGCGGGAAACCCGA			72.6	704
AUAAGUAAUGUUUCGUGUAUUAUUACAGAUACCAGACUAUACGUUGUCCCUUGGCAGCUGGAUUACAUGAGGAUCACCCAUGUUG	15.8	27.5		
AGUACUCGAACGGAUACCAGCCGGACAUGAGGAUCACCCAUGUCCUACCAAUGUUCGGUUGGCCCUUGGCAGCCGUUCGUGUACA			588	35.2
AGCUCAUAGAGUGAUACCAGACUACAUGAGGAUCACCCAUGUUACUUUUAAAUAUCAUUUGUCCCUUGGCAGCACAUGAAGAGCA	13.6	12.7		
ACUUUGUCGGGUGAUACCAGCCUCGGCACAUCUCGUGCCGAACAUGAGGAUCACCCAUGUGGCCCUUGGCAGCACAUGACAACUC			375	67
GCACCAGGUACGGAUACCAGCUGCCAGCGUUACAUGAGGAUCACCCAUGUGAUCUGAAGUAGCCCUUGGCAGCUGUACCUGGUGC			21.2	95.9
GGAAUAACGAUUGAUACCAGCAUGUUAACAUGAGGAUCACCCAUGUUAAGGAUAACAUAAUGCCCUUGGCAGCAACGGAAACCCG			21.3	12.9
AGUAAUCUAAGAGAUACCAGACGGUAUAUAACAUGAGGAUCACCCAUGUUUUGGGUGUACGUCCCUUGGCAGCUCAAAAUGAUAA			230	115
AUUUACAUGGUCAUAUAUAUAUCGUCAGAUACCAGACUAGAUAUAGUCCCUUGGCAGCUGUUACAUGAGGAUCACCCAUGUUAUA	129	110		
GGUAGCAGGACUGAUACCAGUCCAGCGAAUCAUACGACGCAACAUGAGGAUCACCCAUGUGACCCUUGGCAGCAGACUGCUACCG			24.7	14.5
AGUGUAUCCAUCGAUACCAGCCACAACGUAACAUACACAUGAGGAUCACCCAUGUUGUGUGGCCCUUGGCAGCGGUGCCUGUGUA			14.3	12.2
GCACUACAUGAGGAUCACCCAUGUGCAGAUACCAGAGGUGUAUGCCUCCCUUGGCAGCUGAGUAGGUCUGGAGGGCUAUUGGUUU			17.6	23.5
ACAUGAGCAUCAGCCUUGUAGGAACUAGAUACCAGCCCAACAUGAGGCCCUUGGCAGCUGACAACAUGAGGAUCACCCAUGUCAC	36.2	34.1		
GGGCCUGUAGGCAGGCCCACAGCGGGUGAUACCAGCAAUAAAACUUGCCCUUGGCAGCACACAGCUACAUGAGGAUCACCCAUGU			41.2	70.5
AGCAGUACAACAGAUACCAGACUUUUAAUGCCUCUAAUUACAUGAGGAUCACCCAUGUUUGUCCCUUGGCAGCUGUUGUACUGCA	136	211		
AUUAUCAUGGUCAUUUAUAUUUCGUCAGAUACCAGACUAGAUAUAGUCCCUUGGCAGCUGUUACAUGAGGAUCACCCAUGUUAUU	124	46.6		
UUUGAUAGGACAGAUACCAGCGUGUUGUUGAACAUGAGGAUCACCCAUGUAGUGAUCGAGCGCCCUUGGCAGCUGGUUUGUUAGG			382	306
UACAUGAGGAUCACCCAUGUAUAGAGGGAUACCAGUGUCAGUGAGCACCCUUGGCAGCCCGCGAACAAUGGGUGCGCUAUAUAGU	26.3	62.2		
AGCCCUGUACUAGAUACCAGCUACAUGAGGAUCACCCAUGUGCGUCAAGACUGACUGUGUAGCCCUUGGCAGCUACUCGCAUGUA	15.7	25.5		
AUGCAGGGCAACAGCCACUGUCACGGUGAUACCAGUACCCGUGCGUACCCUUGGCAGCAUCGUGGUACAUGAGGAUCACCCAUGU			271	180
ACAUCCAGAUUAAUCGUGGGCAUACUCGAUACCAGUAUUUUAACCUACCCUUGGCAGCGACAUGAGGAUCACCCAUGUGAGAUGA	22.8	30		
GUGGAGACACGAGAUACCAGUCUCUAUAACAUGAGGAUCACCCAUGUAAUGCUCCUCAGGGACCCUUGGCAGCUCAGUAUGAUGA	32.9	134		
GAUGAACUAUGUGAUACCAGACAACAUGAGGAUCACCCAUGUGCGCGUCGUCCUCUGCCUGUCCCUUGGCAGCGUAUAGUUUAUC	60.3	124		
UAUAACAUGAGGAUCACCCAUGUAAGUGAUACCAGAUAAAUAAUAGUCCCUUGGCAGCAUAUUGGGAAAAUGUAUAAUAUAUAUU			57.8	57.4
UUUACAUGAGGAUCACCCAUGUGCCAUGAUACCAGACAUGAAAAUGUCCCUUGGCAGCAUGAAGGUACCUCAUCGGGAAACCGAA			134	247

Sequence	apparent Kd [1] [nM]	apparent Kd [2] [nM]	apparent Kd [3] [nM]	apparent Kd [4] [nM]
CGGUUUGUGAUGGAUACCAGCAGUGUGGCUGUUUAUCCUGACAUGAGGAUCACCCAUGUGUGCCCUUGGCAGCUGUUGUGGGCUG	76.5	130		
AACAUACAUGAGGAUCACCCAUGUCACGAUACCAGAUACAUGAGGAUCCCUUGGCAGCGUCAUGAGGAUCACCCAUGUUGUACAU	16.5	58.3		
AUACAUGAGGAUCACCCAUGUAUAGUCGAUACCAGCUCAAGGAAGAGCCCUUGGCAGCGACACUGGUAUCCAUGGGUGAUACCAG			22.3	31.5
CGAUCUUUCGAAAGAAGGAUCUUGUCUGAUACCAGAGACGAAAGUCUCCCUUGGCAGCAGUGCCAACAUGAGGAUCACCCAUGUU			14.5	14.8
ACUUCAUGAGGUGAUACCAGCCAAUGACAUGAGGACAUGAGGAUCACCCAUGUUUAUGUAGGCCCUUGGCAGCACUGUAACAUGA			20.6	25.9
GGUCUCUGGAGCGAUACCAGCUUGAUCGUACUGGCCUGGUACAUGAGGAUCACCCAUGUAAGCCCUUGGCAGCGCUCCAGAGACC	12.3	28.1		
GAUGAACUAUUUGAUACCAGACAACAUGAGGAUCACCCAUGUGCGCGUCGUCCUCUGCCUGUCCCUUGGCAGCAAAUAGUUUAUC	58.5	97.1		
UCGUGUAUAUCGGAUACCAGUGAGAAGGAUACAUGAGGAUCACCCAUGUGAGUUGAUGUACACCCUUGGCAGCUGUAUAUAUCUA			49.9	26.2
AGUGUUAUAACUGAUACCAGACUCUCAUGUUUACAUGAGGAUCACCCAUGUUAUUUCUUUGUCCCUUGGCAGCAGAAUUAACACA			208	38.2
AUAUGGCGAGAUGAUACCAGACACAUGAGGAUCACCCAUGUUGAUGGUAAGUCUGCAUAUGUCCCUUGGCAGCAUAGCGACAUAU	8.27	20.8		
AAUAACAUGAGGAUCACCCAUGUAAAAGAUACCAGGGUGAUGAUCCUCCCUUGGCAGCUUACAGCUGAUCAAUAAGAUCGGCUGA				257
GAUGAACUAUAUGAUACCAGACAACAUGAGGAUCACCCAUGUGUAUGUCGUCCUCUGCCUGUCCCUUGGCAGCGUAUAGUUUAUC	32.4	193		
UCUUGGUCCGCAAGGACCUUGAGUUGCGAUACCAGCACGGUAACGUGCCCUUGGCAGCGCACAUGAGGAUCACCCAUGUGGUGUU	261	236		
AGAACAAAACUAAAUAAACAACUGGGUGAUACCAGCACAUGUGCGUGCCCUUGGCAGCAUCCGGCCACAUGAGGAUCACCCAUGU			74	155
UACAUGAGGAUCACCCAUGUAUGAAUGGAUACCAGAUAAAAUAAGGUCCCUUGGCAGCUAGUGAAUCGAGGGUGGGUAUCAUGAU	11.2	10.3		
GAGCUGAUGUAGAGAUUAUAUAAAAGAGAUACCAGUACAGAAAUGUACCCUUGGCAGCUCAACUUUACAUGAGGAUCACCCAUGU	14.8	17.5		
ACACAUGAGGAUCACCCAUGUUCAAUAGAUACCAGUGAUACGGUGCACCCUUGGCAGCUGUUGCUGAGUGAUGGUUCCCUCGGAA			55.2	77.7
AGUGUAUCCAUCGAUACCAGCCACCACCGAUAGACCACAUGAGGAUCACCCAUGUUGGGUGGCCCUUGGCAGCGGUGGCUGUGUA			287	1190
UCCUCCUCCGCAAGGAGGAGGAGUUGCGAUACCAGCACGGCAACGUGCCCUUGGCAGCGCACAUGAGGAUCACCCAUGUCAUGUU	19.4	24.3		
UAACAUGAGGAUCACCCAUGUAUAGUCGAUACCAGCUCAAGGAAGAGCCCUUGGCAGCGACACUGCCAAGCAUGGGUCAUGGCAG			21.1	33.4
AAUCUGUCGGGUGAUACCAGCCUCGGCGCAUCUCGCACCGAACAUGAGGAUCACCCAUGUGGCCCUUGGCAGCACAUGACAAAUC			371	82.2
AGCAUUGUAACAGAUACCAGACUUUUAAUGCCUCUAAUUACAUGAGGAUCACCCAUGUUUGUCCCUUGGCAGCUGUUAUGAUGCA	119	226		
UGACAUUGCUCAGAUACCAGACAUGAGGAUCACCCAUGUGCCAAAUAAACGUACAUAAAUGUCCCUUGGCAGCUGAGCAAUGUCU	57.5	890		
GAUGAACUAUUUGAUACCAGACUACAUGAGGAUCACCCAUGUGUGUUUAUACUUCUGUCAGUCCCUUGGCAGCAAAUAGUUUAUC	62.5	106		
ACAUGAGGAUCACCCAUGUCUGCCACUGAUACCAGCGGAAGCCAACGCCCUUGGCAGCAGAACAUGAGGAUCACCCAUGUAGGCA			308	169
AAACUGGGUGUAAAAUAAAUAAUCACUGAUACCAGACUAUUUUAUGUCCCUUGGCAGCAGAAACAUGAGGAUCACCCAUGUAAUA	20.3	22.5		
